A selection: hits, their analogues and other compounds. The true share with any hit is near 2%.
T cell modulator: T cell immune modulators affecting CD8 T cell-vesicle binding; 2C CD8+ T cell-vesicle binding, flow cytometry; active compounds read low; response (vesicle binding), % at 7 µM; actives 0.068% (n = 330,000);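 active = response, share of CD8 T cells binding vesicles, and their 90th percentile fluorescence all below set limits, cut at about 80% in these data, passing the limit was not always enough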;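 also: values below 100% mean blocked vesicle binding to the CD8+ T cells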
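Test system: purified 2C TCR transgenic mouse naive CD8+ T cells. Probe or stimulus: QL9-peptide-loaded Drosophila micro-vesicles bearing Ld, ICAM-1 and B7-1. Incubation: binding step 1.5 h, 37 °C, antibody labelling 20 min, ice. Measured by: flow cytometry of vesicle-bound cells.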
Myeloid diff MLP: promotes myeloid progenitor differentiation; ER-HoxA9 myeloid progenitors, lysozyme-GFP differentiation, flow cytometry; calls only at 10 µM; actives 1% (n = 360,000); AID 624256;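 active = normalized GFP-positive differentiation at or above the plate's own cutoff, the solvent-only control mean plus 3 SD; inconclusive = no clear call, values can overlap the other calls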;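 also: cells exposed to compound for four days before flow analysis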
GAA850 FXN act: increases GAA850 frataxin promoter reporter activity; HEK293 lucGAA850 FXN promoter luciferase reporter, 24 h; percent of 10 µM SAHA response; activation, % at 6 µM; actives 0.56% (n = 360,000); AID 540364;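 active = activation above the average of all compounds screened plus 3 SD, cutoff fixed separately per campaign, cut at about 7.5% in these data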
NR2E3 ag-1: human photoreceptor-specific nuclear receptor agonism | Q9Y5X4 | CHO-S Gal4-NCOR/VP16-NR2E3 two-hybrid, luciferase | inhibition of corepressor binding, % at 3.98 µM | actives 0.35% (n = 360,000);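 active = inhibition above the mean of all tested compounds plus 3 SD, cut at about 70% in these data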;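 also: higher means lower luciferase signal from less NR2E3 corepressor binding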
Target sequence (Q9Y5X4 whole entry, looked up, the tested form may be a part): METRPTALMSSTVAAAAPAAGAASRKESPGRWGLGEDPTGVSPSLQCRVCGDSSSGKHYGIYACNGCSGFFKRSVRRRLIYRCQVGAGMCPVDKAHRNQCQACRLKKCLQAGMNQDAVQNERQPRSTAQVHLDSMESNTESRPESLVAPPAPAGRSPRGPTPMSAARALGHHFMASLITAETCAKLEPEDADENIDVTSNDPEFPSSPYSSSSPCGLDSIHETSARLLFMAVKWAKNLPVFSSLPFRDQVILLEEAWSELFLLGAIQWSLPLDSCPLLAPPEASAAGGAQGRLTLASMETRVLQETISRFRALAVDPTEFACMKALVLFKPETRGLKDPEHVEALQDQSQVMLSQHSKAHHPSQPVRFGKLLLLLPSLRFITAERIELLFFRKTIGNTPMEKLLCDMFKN
NR2E3 ag-2: NR2E3 (human) agonism. GST-NR2E3/biotin-RetCOR TR-FRET, 1536-well. inhibition of corepressor binding, % at 4.78 µM. actives 0.12% (n = 320,000). AID 2300;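 active = percent inhibition above the cutoff of mean plus 3 SD of all tested compounds, set per screening campaign, cut at about 20% in these data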
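Format: 1536-well format; test system: GST-NR2E3 and biotin-RetCOR proteins; read-out basis: percent inhibition of TR-FRET ratio; timing: 5 h incubation at 4 °C; detection: time-resolved FRET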
NR2E3 agonist cf: NR2E3 (human) agonism, confirmation; shares compounds with NR2E3 ag-2; cell-free NR2E3 corepressor release, TR-FRET, 5 h; activation (reported as inhibition), % at 3.98 µM; actives 39% (n = 360); AID 2379; in the data active = activation above about 20%
PPARg-NCOR2 ag: counter-screen for NR2E3 agonists: human PPARgamma-NCOR2 interaction agonists; TR-FRET PPARg-NCOR2 coregulator interaction, biochemical; inhibition, % at 3.98 µM; shares compounds with NR2E3 ag-2; actives 45% (n = 360); in the data active = inhibition above about 20%
A number is an active result; 0 = inactive; ? = inconclusive; - = not tested or not shown.

SMILES	T cell modulator	Myeloid diff MLP	GAA850 FXN act	NR2E3 ag-1	NR2E3 ag-2	NR2E3 agonist cf	PPARg-NCOR2 ag
COc1ccc(Oc2nc(SC)nc3ccsc23)cc1	0	0	0	0	0	-	-
COc1ccc(Oc2cc(Cl)nc(N)n2)cc1	0	0	0	0	0	-	-
CCN1C(=O)[C@H]2[C@@H](c3ccc(-c4ccc(OC)cc4)cc3)N[C@@](CC(C)C)(C(=O)OC)[C@H]2C1=O	0	0	0	0	0	-	-
O=C1C=C(O)C(n2cncn2)C(c2ccc3c(c2)OCO3)C1 (stereo not given)	0	0	0	0	24	0	0
OC(c1ccc(CN2CCCCC2)cc1)c1ncc(-c2ccccc2)[nH]1 (stereo not given)	-	0	0	0	-	-	-
COc1cc2c(cc1OC)CN(CC(=O)Nc1ccccc1C(=O)NCc1ccccc1)CC2	0	-	0	0	0	-	-
Cc1ccc(CSCCNC(=O)c2ccc(N(C)S(=O)(=O)c3ccccc3)cc2)cc1	0	0	0	0	22	0	0
O=C(C1=C(O)C(=O)N(CC2CCCO2)C1c1ccc(Cl)cc1Cl)c1ccco1 (stereo not given)	0	0	0	0	30	24	25
O=C1c2ccccc2C(c2nnnn2Cc2ccccc2)N1Cc1ccco1 (stereo not given)	-	0	-	0	-	-	-
COc1ccc(NC(=O)CSCC(=O)Nc2cc(Cl)ccc2N2CCOCC2)cc1	0	0	0	0	0	-	-
Cc1ccc(-c2c3c([nH]c(=S)c2C#N)CCCC3)o1	0	0	0	0	49	82	75
CCN(CC(=O)NC(C)(C)C)Cc1nc2c(Br)cc(Br)cc2c(=O)[nH]1	0	0	0	0	22	33	29
COc1ccc(CNc2nc3ccc(C)cc3s2)c(OC)c1OC	0	0	0	0	0	-	-
CC(=O)NC(CCS(C)(=O)=O)C(=O)Nc1ccc(Cl)c(Cl)c1 (stereo not given)	0	0	0	0	20	0	0
Cc1cccc(NC(=O)COc2cccc3c2CCN(C)C3=O)c1C	0	0	0	0	0	-	-
CC(=O)/C(N=Nc1ccc(C(=O)O)cc1[N+](=O)[O-])=C(\C)O	0	0	0	0	0	-	-
COc1ccc(C(C)=O)cc1Cn1c(C)c(C(=O)NCc2ccc(C(F)(F)F)cc2)sc1=O	-	0	0	0	-	-	-
COc1cccc2c1NC(C(=O)O)C1CC=CC21 (stereo not given)	0	0	0	0	22	0	0
CCn1c(C)nc2cc(C(=O)NN=Cc3ccccc3OC(F)F)ccc21	0	0	0	0	-	-	-
Cc1cc(C)c(Cn2c(=O)n(CCCC(=O)NCc3ccco3)c(=O)c3sccc32)c(C)c1	0	0	0	0	27	0	0
Cc1cc(C)n(CC(=O)NNC(=O)COc2ccc(Br)cc2F)n1	0	0	0	0	-	-	-
Cc1ccc(-n2nc(-c3ccccc3)cc2Nc2ccccc2N)cc1	0	0	0	0	0	-	-
CCOc1ccc(NC(=S)NCc2ccc3c(c2)OCO3)cc1	0	0	0	0	0	-	-
CCc1cccc(NC(=O)Cn2c(=O)c3cccn3c3ccccc32)c1	0	0	0	0	26	0	0
Cn1c2ccccc2c(=O)c2c(=O)n(Cc3ccco3)c(-c3ccc(F)cc3)nc21	0	0	0	0	34	0	0
SMILES	T cell modulator	Myeloid diff MLP	GAA850 FXN act	NR2E3 ag-1	NR2E3 ag-2	NR2E3 agonist cf	PPARg-NCOR2 ag
COCCCN(C(=O)Cc1ccc(S(=O)(=O)N2CCOCC2)s1)c1c(N)n(Cc2ccccc2)c(=O)[nH]c1=O	-	0	0	0	-	-	-
CCc1sc(C(=O)Nc2ccc(N3CCOCC3)cc2)cc1C	0	0	0	0	-	-	-
C=CCOc1ccc(/C(O)=C2\C(=O)C(=O)N(CCOC)C2c2cccnc2)cc1 (stereo not given)	0	0	0	0	21	0	0
CCOC(=O)c1c(NC(=O)CSc2nnc(Cc3ccccc3)o2)sc(C(C)=O)c1C	0	0	0	0	32	0	0
COCC(=O)N(Cc1ccccc1)c1ccccn1	0	0	0	0	0	-	-
O=C1C(=O)N(Cc2cccnc2)C(c2cccc(F)c2)/C1=C(/O)c1ccc2c(c1)OCO2 (stereo not given)	0	0	0	0	24	26	28
OC(c1ccccc1)c1nc(-c2ccccc2)cs1 (stereo not given)	-	0	0	0	-	-	-
CN(Cc1ccccc1)C(=O)[C@@H]1CCCN1C(=O)[C@@H]1CCCN1C(=O)c1ccccc1	-	0	-	0	-	-	-
CC(Sc1cnc2ccccc2n1)C(=O)O (stereo not given)	0	0	0	0	30	0	0
CCCCC1=CC2=C(c3ccco3)C(=O)C(C)(OC(=O)c3ccc(OC)cc3)C(=O)C2=CN1c1ccc(OC)cc1 (stereo not given)	0	0	0	0	34	0	0
COc1ccc(C2=Cc3ccccc3C(CC(=O)C3CC3)N2c2ccc(C#CCCO)cc2)cc1 (stereo not given)	-	0	-	0	-	-	-
CCc1cc2cc(C(=O)Nc3ccc(C)cc3)sc2s1	0	0	0	0	33	20	23
O=C(COC(=O)CCc1ccc(S(=O)(=O)N2CCOCC2)cc1)Nc1ccccc1OC(F)F	0	0	0	0	-	-	-
CCOc1ccc(NC(=O)c2cc3ccccc3cc2O)cc1	0	0	0	0	0	-	-
CCCCC1=CC2=C(c3ccco3)C(=O)C(C)(OC(=O)c3ccc(OC)cc3)C(=O)C2=CN1C1CCCC1 (stereo not given)	0	-	-	-	47	0	0
CCCNC(=O)C1(C)CCCN(Cc2c3ccccc3nn2C)C1 (stereo not given)	-	0	0	0	-	-	-
CCCn1c(SCC(=O)N(C)CC(=O)Nc2ccc(C)cc2)n[nH]c1=O	0	0	0	0	0	-	-
Cc1cc(C)n(-c2ccc(C(=O)N3CCN(S(=O)(=O)c4ccc(Br)cc4Cl)CC3)cc2)n1	-	0	0	0	-	-	-
Cc1cc(C)nc(CCNC(=O)CC2C(=O)NCCN2Cc2ccccc2)n1 (stereo not given)	0	0	0	0	0	-	-
Cn1nc(C(=O)N2CCC(C(N)=O)CC2)c2c1-c1ccccc1SC2	0	0	0	0	27	0	0
N#CCC(N)=C(C#N)C#N	0	0	0	0	26	0	0
CCCCc1nnc(NC(=O)CSc2nc(O)c(Cc3ccccc3)c(=O)[nH]2)s1	0	0	0	0	26	0	0
